Hits are enriched below; roughly 3.1% of the tested compounds scored in any of these assays.
PGC1a acetyl inh – inhibitors of PGC1a acetylation signal, primary screen, cell-based, U2OS, AlphaScreen, inhibitor mode | AlphaScreen anti-acetyl-lysine; with virally co-expressed GCN5 acetyltransferase | inhibition, % at 15.6 µM | 350,000 tested, 0.17% active | AID 651687, 2012;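 active = every replicate shows inhibition of at least 40%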;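 note: 0% = neutral control wells and 100% = positive control wells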
FGF22 binding – binders of human FGF22 protein, primary screen, FGF22 synaptogenesis inhibitor project, biophysical, thermal shift, single point. activity (Tm shift, normalised), % at 9.99 µM. Fibroblast growth factor 22 (Homo sapiens), Q9HCT0. recombinant FGF22 thermal shift, SYPRO orange fluorescence; percent of sucrose octasulfate shift, DMSO zero. 340,000 tested, 1.5% active;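 active = mean Tm shift, scaled 0 neutral to 100 positive control, at about 1.3% or above, every replicate too, limit read from the data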
Target sequence (Q9HCT0 whole entry, looked up): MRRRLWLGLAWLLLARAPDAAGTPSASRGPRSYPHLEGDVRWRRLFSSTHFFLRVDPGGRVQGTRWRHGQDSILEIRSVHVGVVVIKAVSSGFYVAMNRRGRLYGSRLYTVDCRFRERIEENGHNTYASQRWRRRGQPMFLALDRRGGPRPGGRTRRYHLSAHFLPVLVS
EWS-Fli inh – EWS/Fli-driven NR0B1 reporter inhibitors, primary screen, A673 cells, NR0B1 luciferase, luminescence, MLPCN library | AID 651661, 2012 | 350,000 tested, 0.67% active | viability-normalised | inhibition, % at 12.6 µM;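 active = mean inhibition of at least 50% after viability correction, with every replicate also passing that limit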;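 note: firefly luciferase signal divided by Alamar Blue viability fluorescence both relative to DMSO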
FN deposit inh – inhibitors of fibronectin matrix deposition, primary screen, AH1F cells, Alexa488-fibronectin fluorescence, plate reader; AH1F fibroblasts, overnight; inhibition, % at 12.6 µM; 350,000 tested, 0.086% active;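 active = mean inhibition across replicates of 30% or more, regardless of how many single replicates reach that level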;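 note: positive control wells lacked labelled fibronectin entirely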
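Material: AH1F fibroblasts assembling fluorescent fibronectin matrix; amount: 10000 AH1F cells/well; medium: DMEM, 2% serum; reagent: Alexa488-fibronectin, 24 nM final in well; dosing: single compound dose, delivered by pin transfer; incubation: 1 h adhesion, overnight exposure; detection: fluorescence after three HBSS washes, excitation 485 nm, emission 525 nm; measure: fibronectin deposition inhibition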
PAX8 reporter – inhibitors of PAX8-driven TPO luciferase reporter, primary screen, RMG-I cells, single concentration; AID 652154, 2013; SteadyGlo, 24 h; 360,000 tested, 1.2% active; inhibition, % at 12.6 µM;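 active = mean replicate inhibition at least 60% with every replicate also reaching 60%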;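 note: luciferase light reporting Pax8 driven TPO promoter activity; plate controls were median of neutral control wells for no effect and mitoxantrone controls for full effect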
Env fusion inh – inhibitors of HIV-1 Env-driven cell-cell fusion, primary screen, HeLa-JRFL effector, CEM21 target cells, luciferase. inhibition, % at 12.3 µM. 360,000 tested, 1.1% active. AID 651610, 2012;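 active = mean replicate inhibition score of at least 50 and every replicate individually at or above 50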;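 note: 0% = plate neutral controls and 100% = maraviroc near 300 nM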
Starred values were filed as active, the others as inactive; ? = inconclusive; · = no result shown; [ ] = dose if it differs, or a comment.

SMILES	PGC1a acetyl inh	FGF22 binding	EWS-Fli inh	FN deposit inh	PAX8 reporter	Env fusion inh
Cc1ccnc(NC(=O)c2cc3ccccc3o2)c1	·	0.3	74.7*	-1.9	58.1	38.0
C=C(C)CSCc1nc2ccccc2[nH]1	-3.0	·	·	·	·	·
O=C(C1CCOCC1)N1C[C@@H]2[C@H](c3ccccc31)[C@@H](CO)N2Cc1ccc(Cl)cc1	8.5	0.2	-6.5	·	8.6	·
CCCNC(=O)[C@H]1[C@H](CO)[C@H]2Cn3c(ccc(C4=CCCCC4)c3=O)[C@@H]1N2CCC	·	-0.1	3.6	·	-12.1	·
NC(=O)C1CCN(C(=O)c2cc3ccccc3cc2O)CC1	·	0.2	6.9	-6.4	9.2	63.4*
Cc1ccc(S(=O)(=O)N(C)C[C@@H]2Oc3ccc(NS(=O)(=O)c4ccccc4)cc3CC(=O)N([C@H](C)CO)C[C@@H]2C)cc1	-4.4	0.3	4.0	·	2.1	100.1*[16.7 µM]
COc1ccc(-c2sc3ccc(N4CCOCC4)cc3c2C#CCCO)cc1	-15.1	0.6	13.1	-12.4	65.1*	5.1
C[C@H](CO)N1C[C@H](C)[C@H](CN(C)S(=O)(=O)c2cccs2)Oc2ccc(NC(=O)Cc3cn(C)c4ccccc34)cc2CC1=O	4.7	-0.2	-1.7	1.2	-13.8	95.6*[16.7 µM]
Cc1ccc(/C=C2\SC(=S)N(CCCC(=O)Nc3ccc(O)cc3)C2=O)cc1	8.3	-0.1	43.8	-8.7	42.2	63.6*
C[C@@H]1CN([C@H](C)CO)S(=O)(=O)c2ccc(C#Cc3ccncc3)cc2O[C@H]1CN(C)C(=O)C1CCCCC1	-21.1	-0.6	15.2	·	78.4*	7.8[16.7 µM]
C[C@@H]1CN([C@@H](C)CO)C(=O)c2cc(C#CC3CCCCC3)cnc2O[C@H]1CN(C)C	-18.1	·	6.6	-1.9	·	29.2[16.7 µM]
Cc1ccccc1-c1cnc2c(c1)C(=O)N([C@H](C)CO)C[C@@H](C)[C@@H](CN(C)CC1CCOCC1)O2	-2.3	0.0	-10.3	·	·	-7.0[16.7 µM]
O=C(Cc1ccccn1)N[C@H]1CC[C@H](CCn2cc(-c3ccc(F)cc3)nn2)O[C@@H]1CO	4.8	·	-2.3	5.0	·	·
C[C@H](CO)N1C[C@H](C)[C@@H](CN(C)Cc2ccncc2)OCCCC[C@H](C)Oc2ccc(NC(=O)Nc3ccccc3)cc2C1=O	-2.7	0.2	·	-3.0	1.8	-9.2[16.7 µM]
Cn1cccc1CC(=O)NNC(=O)Nc1ccc(Cl)cc1	·	44.4*	-0.1	-12.4	-4.6	10.0
COc1ccc(NS(=O)(=O)c2cccc(C(=O)NNC(=O)CNC(=O)c3ccccc3F)c2)cc1	-8.0	·	-3.6	1.3	3.9	·
CC(=O)NNC(=O)c1sc(=S)n2c1[nH]c(=O)c1sccc12	-3.9	43.0*	2.6	-0.8	-2.7	4.9
O=C(Nc1ccc([N+](=O)[O-])cn1)c1cc(-c2cccc(Br)c2)nc2ccccc12	·	-0.1	2.6	-1.5	115.2*	·
COc1ccc(NC(=O)c2nn(C34CC5CC(CC(C5)C3)C4)cc2[N+](=O)[O-])cc1	·	0.1	-0.4	4.6	128.3*	·
CC(=O)C1=C(O)C(=O)N(c2ccc(O)cc2)C1c1ccc([N+](=O)[O-])cc1 (stereo unspecified)	1.6	0.2	-5.8	36.0*	12.3	16.4
COc1ccccc1CNC(=O)c1ccc2nc3[nH]c4ccccc4c3nc2c1	-5.6	-0.2	-23.4	9.6	161.8*	·
C[C@H]1CCCCO[C@H](CN(C)C(=O)Nc2ccc(C(F)(F)F)cc2)[C@@H](C)CN([C@@H](C)CO)C(=O)c2cc(NS(=O)(=O)c3cccs3)ccc2O1	37.9	-0.1	19.9	1.6	78.6*	31.5[16.7 µM]
CN1CCN(c2ccc([N+](=O)[O-])cc2C(=O)N2CCOCC2)CC1	-14.3	·	·	6.3	-9.2	19.7
O=C1C=C(N2CCCCC2)c2ccccc2C1=O	-24.6	·	-2.2	-0.5	87.2*	?
CC(C)c1ccccc1-n1c(SCC(=O)N2CCc3ccccc3C2)nc2ccccc2c1=O	·	0.1	13.3	-12.5	7.0	59.9*
SMILES	PGC1a acetyl inh	FGF22 binding	EWS-Fli inh	FN deposit inh	PAX8 reporter	Env fusion inh
COc1ccc(/C=C/C(=O)OCCCN(C)C)cc1	·	0.4	5.3	-0.6	1.8	12.7
O=C(Nc1ccc(C(F)(F)F)cc1)N[C@H]1C=C[C@H](CC(=O)N2CCCCC2)O[C@@H]1CO	-0.5	-0.1	-8.2	-0.5	7.3	2.0[16.7 µM]
O=C(Nc1ccccc1)N1CCCCN2[C@H](C1)[C@@H](c1ccc(C#Cc3ccccc3)cc1)[C@@H]2CO	-3.5	-0.5	4.1	·	99.3*	·
O=C(NCc1ccco1)C1Cc2c(-c3cccc(F)c3)ccnc2O1 (stereo unspecified)	-40.4	-0.2	54.2*	12.6	31.3	-169.9
CCCNC(=O)Nc1ccc2c(c1)OC[C@@H](C)N(Cc1ccc(-c3ccccn3)cc1)C[C@@H](C)[C@H](OC)CN(C)C2=O	-7.7	-0.3	-3.2	-1.9	94.9*	·
Cc1sc2ccccc2c1CNC[C@H]1O[C@@H](n2cnc(C(N)=O)n2)[C@H](O)[C@@H]1O	2.9	43.5*	3.2	2.0	-12.6	-6.5
Cc1ccccc1N(CC(=O)NCCSc1ccccn1)S(=O)(=O)c1ccccc1	-22.7	0.1	1.7	4.6	15.7	2.7
COc1cccc(CN2CC(C(=O)N(C)Cc3[nH]c4ccccc4c3C)CCC2=O)c1 (stereo unspecified)	10.4	0.0	11.9	-1.4	22.2	0.7
O=C(C[C@H]1CC[C@@H]2[C@H](COC[C@H](O)CN2CCC(F)(F)F)O1)NCc1ccc(Oc2ccccc2)cc1	-15.2	-0.4	1.7	-24.0	28.9	-20.9[16.7 µM]
CC1=C(CO)C(=O)OC([C@@H](C)C2CC[C@H]3C4C[C@H]5O[C@]56[C@@H](O)C=CC(=O)[C@]6(C)C4CC[C@]23C)C1 (stereo partly specified)	14.4	0.1	64.3*	·	·	·
C[C@@H]1CN([C@@H](C)CO)C(=O)c2cc(NS(=O)(=O)c3cn(C)cn3)ccc2O[C@H]1CN(C)C	3.9	-0.2	12.2	6.9	4.5	·
COc1ccc(NC(=O)CC2C(=O)N(c3ccc(Cl)cc3)C(=S)N2CCc2ccccn2)cc1 (stereo unspecified)	-7.6	0.0	-1.3	0.8	31.4	·
O=C(NCCOc1ccccc1F)c1cc([N+](=O)[O-])ccc1N1CCOCC1	-3.3	0.0	49.0	·	23.8	63.2*
CCCN1C[C@H](C)[C@@H](OC)CN(C)C(=O)c2cc(NC(=O)c3ccccc3F)ccc2OC[C@@H]1C	-9.6	0.2	5.3	16.9	5.5	-14.6[16.7 µM]
O=C(Cc1ccc(Cl)c(Cl)c1)Nc1cccc2ncccc12	-12.1	43.0*	8.6	-2.6	-7.0	-21.3
CO[C@H]1CN(C)C(=O)c2cc(NC(=O)Nc3cccc(F)c3)ccc2OC[C@@H](C)N(C(=O)C2CC2)C[C@H]1C	-5.3	·	14.6	1.1	9.6	3.6[16.7 µM]
O=C(CSc1nnnn1C1CCCCC1)Nc1ccc(F)cc1	-3.1	43.1*	5.2	2.2	7.9	0.6

Screens (PubChem BioAssay)
